Data from ChEMBL document CHEMBL1811771, “Synthesis and antimycobacterial activities of non-purine analogs of 6-aryl-9-benzylpurines: Imidazopyridines, pyrrolopyridines, benzimidazoles, and indoles” (Bioorg Med Chem, 2011).
pIC50: −log10 of the molar value. Values after ≈ are worked out from the molar mass of the structure shown.

Assays:
[1] = system: Mycobacterium tuberculosis; experiment: Antimycobacterial activity against Mycobacterium tuberculosis H37Rv at 21 uM after 4 days by MABA assay; type: functional; conditions: 96 h
Escherichia coli = experiment: Antimicrobial activity against Escherichia coli ATCC 25922 by broth microdilution method; type: functional
Procedure, shortened: (§1)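 Broth microdilution in cation-adjusted Mueller-Hinton broth against the QC strain, following the standard method for inoculum preparation and incubation. Samples were serially diluted twofold from 16 to 0.125, in triplicate, with DMSO as solvent and diluent. A gentamicin accuracy control was made up in water and diluted in broth. MIC was the lowest concentration giving complete growth inhibition, read by eye.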

[2] = system: Mycobacterium tuberculosis; experiment: Antimycobacterial activity against Mycobacterium tuberculosis H37Rv after 4 days by MABA assay; type: functional; conditions: 96 h
Staphylococcus aureus = experiment: Antimicrobial activity against Staphylococcus aureus ATCC 29213 by broth microdilution method; type: functional; procedure, shortened: as §1
[3] = system: Mycobacterium tuberculosis; experiment: Antimycobacterial activity against Mycobacterium tuberculosis H37Rv at 128 uM after 4 days by MABA assay; type: functional
[4] = system: Mycobacterium tuberculosis; experiment: Antimycobacterial activity against Mycobacterium tuberculosis H37Rv transfected with pFPCA-luxAB grown under anaerobic condition for 10 days followed by 24 hrs incubation under aerobic condition by LORA assay; type: functional
[5] = system: Mycobacterium tuberculosis; experiment: Antimycobacterial activity against Mycobacterium tuberculosis H37Rv transfected with pFPCA-luxAB at 128 uM with pFPCA-luxAB grown under anaerobic condition for 10 days followed by 24 hrs incubation under aerobic condition by LORA assay; type: functional
Vero [6] = experiment: Cytotoxicity against african green monkey Vero cells; type: ADME, cell-based; conditions: Chlorocebus sabaeus
[7] = Selectivity index, ratio of EC50 for african green monkey VERO cells to MIC for Mycobacterium tuberculosis H37Rv; type: functional
Vero [8] = experiment: Cytotoxicity against african green monkey Vero cells at 128 uM; type: cell-based; conditions: chlorocebus sabaeus

Structure (SMILES): COc1ccc(Cn2ccc3c(-c4ccco4)cccc32)cc1
- inhibition at 21 µM [1]: 0%
- MIC (Escherichia coli): > 16 µg/mL
- MIC [2]: > 21 µM
- MIC (Staphylococcus aureus): > 16 µg/mL

Structure (SMILES): COc1ccc(Cn2ccc3c(-c4ccco4)ccnc32)cc1
- MIC (Escherichia coli): > 16 µg/mL
- MIC [2]: 44 µM (≈ 13.4 µg/mL)
- MIC (Staphylococcus aureus): > 16 µg/mL

Structure (SMILES): COc1ccc(Cn2ccc3c(-c4ccco4)ncnc32)cc1
- MIC [2]: 0.16 µM (≈ 0.0489 µg/mL)

Structure (SMILES): COc1ccc(Cn2cnc3c(-c4ccco4)cc(Cl)nc32)cc1
- MIC (Escherichia coli): > 16 µg/mL
- Activity [3]: 37%
- MIC [2]: > 128 µM
- MIC (Staphylococcus aureus): > 16 µg/mL

Structure (SMILES): COc1ccc(Cn2ccc3c(-c4ccco4)cc(Cl)nc32)cc1
- MIC (Escherichia coli): > 16 µg/mL
- Activity [3]: 86%
- MIC [2]: > 128 µM
- MIC (Staphylococcus aureus): > 16 µg/mL

Structure (SMILES): COc1ccc(Cn2ccc3c(-c4ccco4)nc(Cl)cc32)cc1
- MIC [4]: > 128 µM
- Activity [5]: 53%
- pIC50 (Vero [6]): 4.24
- Selectivity Index [7]: 644
- MIC (Escherichia coli): > 16 µg/mL
- MIC [2]: 0.09 µM (≈ 0.0305 µg/mL)
- MIC (Staphylococcus aureus): > 16 µg/mL

Structure (SMILES): COc1ccc(Cn2ccc3c(-c4ccco4)nc(Cl)nc32)cc1
- MIC [2]: 0.08 µM (≈ 0.0272 µg/mL)

Structure (SMILES): COc1ccc(Cn2cnc3c(-c4ccco4)nccc32)cc1
- MIC [4]: 80 µM (≈ 24.4 µg/mL)
- pIC50 (Vero [6]): < 3.89
- Selectivity Index [7]: >150
- MIC (Escherichia coli): > 16 µg/mL
- Activity (Vero [8]): 0%
- MIC [2]: 0.84 µM (≈ 0.256 µg/mL)
- MIC (Staphylococcus aureus): > 16 µg/mL

Structure (SMILES): COc1ccc(Cn2cnc3c(-c4ccco4)ncnc32)cc1
- MIC [2]: 2.1 µM (≈ 0.643 µg/mL)

Structure (SMILES): NNC(=O)c1ccncc1 [ISONIAZID]
- MIC [4]: > 128 µM
- MIC [2]: 0.28 µM (≈ 0.0384 µg/mL)

Structure (SMILES): O=[N+]([O-])c1cn2c(n1)OC[C@@H](OCc1ccc(OC(F)(F)F)cc1)C2 [PRETOMANID]
- MIC [4]: 3.11 µM (≈ 1.12 µg/mL)
- MIC [2]: 0.44 µM (≈ 0.158 µg/mL)

Structure (SMILES): CO[C@H]1/C=C/O[C@@]2(C)Oc3c(C)c(O)c4c(O)c(c(/C=N/N5CCN(C)CC5)c(O)c4c3C2=O)NC(=O)/C(C)=C\C=C\[C@H](C)[C@H](O)[C@@H](C)[C@@H](O)[C@@H](C)[C@H](OC(C)=O)[C@@H]1C [RIFAMPIN]
- MIC [4]: 0.97 µM (≈ 0.798 µg/mL)
- MIC [2]: 0.09 µM (≈ 0.0741 µg/mL)

Structure (SMILES): COc1ccc(Cn2cnc3c(-c4ccco4)nc(Cl)cc32)cc1
- MIC [4]: 48 µM (≈ 16.3 µg/mL)
- pIC50 (Vero [6]): < 3.89
- Selectivity Index [7]: >800
- MIC (Escherichia coli): > 16 µg/mL
- Activity (Vero [8]): 30%
- MIC [2]: 0.16 µM (≈ 0.0544 µg/mL)
- MIC (Staphylococcus aureus): > 16 µg/mL

Structure (SMILES): COc1ccc(Cn2cnc3c(-c4ccco4)nc(Cl)nc32)cc1
- MIC [2]: 0.36 µM (≈ 0.123 µg/mL)

Structure (SMILES): COc1ccc(Cn2cnc3c(-c4ccco4)ccnc32)cc1
- MIC (Escherichia coli): > 16 µg/mL
- MIC [2]: 63 µM (≈ 19.2 µg/mL)
- MIC (Staphylococcus aureus): > 16 µg/mL

Structure (SMILES): COc1ccc(Cn2cnc3c(-c4ccco4)cccc32)cc1
- MIC (Escherichia coli): > 16 µg/mL
- MIC [2]: 29 µM (≈ 8.83 µg/mL)
- MIC (Staphylococcus aureus): > 16 µg/mL

Structure (SMILES): COc1ccc(Cn2ccc3c(-c4ccco4)nccc32)cc1
- MIC [4]: 28 µM (≈ 8.52 µg/mL)
- pIC50 (Vero [6]): 4.92
- Selectivity Index [7]: 8.6
- MIC (Escherichia coli): > 16 µg/mL
- MIC [2]: 1.4 µM (≈ 0.426 µg/mL)
- MIC (Staphylococcus aureus): > 16 µg/mL
